ChEMBL document CHEMBL5360619
pIC50: −log10 of the molar value. Active and inactive are the calls of the source. The calls are words filed in the database; no cut-off is given here.

Key:
[1] = Apparent permeability across apical to basolateral side in human Caco-2 cells at 2 uM by LC-MS/MS analysis; assay type: ADME, cell-based
Method in brief: (§1)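 Caco-2 monolayers grown on permeable filters, used day 21. Drug solution 2 μM in prewarmed HBSS applied apical or basolateral, pH 7.4 both sides, 37 °C, stirring 500 rpm; 5 μM enalaprilat as integrity control. Receiver sampled at 30 min, donor sampled for mass balance; LC–MS/MS with warfarin internal standard.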

[2] = Efflux ratio of apparent permeability across […] side in human Caco-2 cells at 2 uM by LC-MS/MS analysis; assay type: ADME, cell-based; conditions: caco-2, 2 µM; method in brief: as §1
Cytochrome P450 3A4 [3] = biological target: T1, Cytochrome P450 3A4 (Homo sapiens, UniProt P08684); assay: Inhibition of CYP3A4 in human liver microsomes using midazolam as substrate incubated for 10 mins in presence of NADPH by LC-MS/MS analysis; assay type: ADME, Microsome
T1 sequence (P08684 whole entry): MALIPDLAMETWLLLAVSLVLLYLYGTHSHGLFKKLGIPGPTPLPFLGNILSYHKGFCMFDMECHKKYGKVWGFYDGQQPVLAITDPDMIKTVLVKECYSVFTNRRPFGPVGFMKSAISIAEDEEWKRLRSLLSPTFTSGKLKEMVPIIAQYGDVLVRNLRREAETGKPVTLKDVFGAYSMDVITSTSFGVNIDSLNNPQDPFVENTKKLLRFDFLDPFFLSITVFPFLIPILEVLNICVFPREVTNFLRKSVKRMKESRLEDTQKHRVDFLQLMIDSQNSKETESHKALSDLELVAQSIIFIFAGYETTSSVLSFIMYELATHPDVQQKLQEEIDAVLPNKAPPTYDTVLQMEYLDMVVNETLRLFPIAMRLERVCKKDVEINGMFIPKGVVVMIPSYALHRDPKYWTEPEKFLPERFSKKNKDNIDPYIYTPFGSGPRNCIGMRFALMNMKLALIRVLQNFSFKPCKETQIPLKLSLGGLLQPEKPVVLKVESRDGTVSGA
Method in brief: (§2)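 Human liver microsomes 0.2 mg/mL in 100 mM phosphate pH 7.4; compound final 1, 10 and 100 μM (1% DMSO). Substrates: midazolam 5 μM (10 min) or testosterone 50 μM (30 min). Started with NADPH, stopped with ice-cold acetonitrile containing internal standard; LC–MS/MS.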

Cytochrome P450 3A4 [4] = biological target: T1, Cytochrome P450 3A4; assay: Inhibition of CYP3A4 in human liver microsomes using testosterone as substrate incubated for 30 mins in presence of NADPH by LC-MS/MS analysis; assay type: ADME, Microsome; method in brief: as §2
[5] = Cytotoxicity against human Calu-3 cells assessed as reduction in cellular ATP level incubated for 72 hrs by celltiter-glo assay; assay type: toxicity, cell-based; conditions: read-out: LD50
Method in brief: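 Calu-3 cells (DMEM, 10% FBS) plated 10,000/well for 18 h, then medium switched to 2% FBS; eight twofold doses 250 down to […], compounds as imidazole salts in DMSO with IMD/DMSO controls.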

[6] = Therapeutic index, ratio of LD50 for human IMR-90 cells to IC50 for antimycobacterial activity against Mycobacterium tuberculosis Erdman; assay type: toxicity; conditions: read-out: TI
Method in brief: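 LD50 from 48 h MTT assay in HEK 293, BEAS-2B or IMR-90 cells divided by MABA IC50 against Mtb.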

[7] = system: Mycobacterium tuberculosis; assay: Inhibition of biofilm formation in Mycobacterium tuberculosis Erdman assessed as inhibition of biofilm pellicle formation at 2.5 to 50 uM pretreated for 3 weeks under low oxygen and further treated for 3 weeks under aerated condition in presence of 0.05% tyloxapol by optical density based analysis; assay type: functional, organism-based; conditions: dose 2.5-50 µM, time 6.0 weeks
Method in brief: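 Pellicle assay with 0.05% tyloxapol added to each well to prevent biofilm; otherwise Sauton's medium inoculated with Mtb plus compound, sealed airtight 3 weeks at 37 °C, 5% CO2, then opened for 3 weeks aerobic.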

[8] = system: Mycobacterium tuberculosis; assay: (§3) Antimycobacterial activity against Mycobacterium tuberculosis H37Rv expressing GFP infected in mouse RAW264.7 cells assessed as inhibition of intracellular mycobacterial growth by measuring reduction in percentage of infected cells incubated for 5 days by SYTO 60 dye based automated high-content fluorescent microscopic analysis; assay type: functional, organism-based; conditions: time 5.0 day
Method in brief: (§4)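 RAW 264.7 macrophages infected with GFP-expressing H37Rv for 3 h at 37 °C with shaking, washed by centrifugation, then seeded at 20,000 cells/well onto compounds dispensed acoustically from DMSO stocks, DMSO backfill. Incubated 5 days at 37 °C, 5% CO2, stained with SYTO 60, four confocal images per well; percentage of infected cells and bacterial area per infected cell scored. IC50 from dose–response; four replicates.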

[9] = system: Mycobacterium tuberculosis; assay: as §3, with “bacterial area per” for “percentage of”; assay type: functional, organism-based; conditions: time 5.0 day; method in brief: as §4
RAW264.7 = assay: Cytotoxicity against mouse RAW264.7 cells assessed as reduction in cell viability at 0.01 to 10 uM incubated for 5 days by SYTO 60 dye based automated high-content fluorescent microscopic analysis; assay type: toxicity; conditions: raw264.7, 120 h, dose 0.01-10 µM, time 5 day
Method in brief: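 RAW 264.7 cells in RPMI-1640 with 10% heat-inactivated FBS, 20,000 cells/well added to compounds acoustically dispensed from DMSO stocks, DMSO backfill; 5 days at 37 °C, 5% CO2. SYTO 60 staining, four confocal images per well, total cell number counted; dose–response plotted.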

CYP3A4 [10] = assay: Selectivity index, ratio of IC50 for CYP3A4 in human liver microsomes using midazolam as substrate to IC50 for antimycobacterial activity against Mycobacterium tuberculosis Erdman; assay type: toxicity; conditions: probe midazolam, read-out: Ratio IC50
CYP3A4 [11] = assay: Selectivity index, ratio of IC50 for CYP3A4 in human liver microsomes using testosterone as substrate to IC50 for antimycobacterial activity against Mycobacterium tuberculosis Erdman; assay type: toxicity; conditions: probe testosterone, read-out: Ratio IC50
[12] = Solubility of compound in tween-free sauton's medium; assay type: physicochemical

Structure (SMILES): CC(C)(C)c1ccc(-c2nnc(SCc3cc(=O)n4c(c3C3CC3)SCC4C(=O)O)o2)cc1 (racemic)
- Papp A→B at 2 µM [1]: 0.88 ×10⁻⁶ cm/s
- Ratio [2]: 1.5
- pIC50 (Cytochrome P450 3A4 [3]): < 4.00
- pIC50 (Cytochrome P450 3A4 [4]): < 4.00

Structure (SMILES): O=C(O)C1CSc2c(C3CC3)c(-c3cc(-c4ccc5ccccc5c4)no3)cc(=O)n21.c1c[nH]cn1 (racemic)
- CC50 at 72 h [5]: > 250 µM
- selectivity ratio [6]: 168
- inhibition [7]: inactive
- Activity [8]: Active
- Activity [9]: Active
- Activity (RAW264.7): Non-Toxic
- selectivity ratio (CYP3A4 [10]): ≥ 16
- selectivity ratio (CYP3A4 [11]): ≥ 16

Structure (SMILES): O=C(O)C1CSc2c(C3CC3)c(Cc3cccc4ccccc34)cc(=O)n21.c1c[nH]cn1 (racemic)
- Activity (RAW264.7): Non-Toxic
- selectivity ratio (CYP3A4 [10]): ≥ 16
- selectivity ratio (CYP3A4 [11]): ≥ 16

Structure (SMILES): O=C(O)C1CSc2c(C3CC3)c(CSc3nnc(-c4cccc(C(F)(F)F)c4)o3)cc(=O)n21 (racemic)
- solubility [12]: Insoluble

Structure (SMILES): CC(C)(C)c1ccc(-n2cc(-c3cc(=O)n4c(c3C3CC3)SCC4C(=O)O)nn2)cc1 (racemic)
- pIC50 (Cytochrome P450 3A4 [3]): < 4.00
- pIC50 (Cytochrome P450 3A4 [4]): < 4.00

Structure (SMILES): O=C(O)C1CSc2c(C3CC3)c(-c3cc(-c4ccccc4)no3)cc(=O)n21 (racemic)
- solubility [12]: Insoluble
